Results from ChEMBL document CHEMBL1156886, “Exploring epidermal growth factor receptor (EGFR) inhibitor features: the role of fused dioxygenated rings on the quinazoline scaffold” (J Med Chem, 2010).
pIC50: −log10 of the molar value. Activity calls are given as the source filed them. The rule behind the calls is not given here.

tested on: A-431; assay: Antiproliferative activity against exogenous EGF-induced human A431 cell growth at 0.1 uM pretreated for 24 hrs measured after 72 hrs of drug removel by MTT assay; format: functional, cell-based; details: not given

Row | Structure (SMILES) | Activity
1 | COc1cc2ncnc(Nc3cccc(Br)c3)c2cc1OC | inactive

tested on: A-431; assay: Cytotoxicity against human A431 cells after 72 hrs by MTT assay; format: functional, cell-based; details: A-431, 72 h
Outline: (§1)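 MTT proliferation assay after 72 h continuous compound exposure in A431 (EGFR-overexpressing) and NIH3T3 (not expressing EGFR) cells. Highest concentration tested 10 μM, limited by precipitation in culture medium. IC50 not derived when inhibition stayed below 50% at 10 μM. Values are mean ± SD of at least three independent experiments.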

Row | Structure (SMILES) | pIC50
2 | FC(F)(F)c1cccc(Nc2ncnc3cc4c(cc23)OCCO4)c1 | 6.11
3 | Fc1cc(Br)ccc1Nc1ncnc2cc3c(cc12)OCCCO3 | < 5.00
4 | Fc1ccc(Nc2ncnc3cc4c(cc23)OCCO4)cc1Cl | < 5.00
5 | FC(F)(F)c1cccc(Nc2ncnc3cc4c(cc23)OCO4)c1 | 5.07
6 | Cc1cccc(Nc2ncnc3cc4c(cc23)OCO4)c1 | 5.17
7 | Fc1ccc(Nc2ncnc3cc4c(cc23)OCO4)cc1Cl | < 5.00
8 | Cc1cccc(Nc2ncnc3cc4c(cc23)OCCO4)c1 | 6.17
9 | Fc1ccc(Nc2ncnc3cc4c(cc23)OCCCO4)cc1Cl | 5.15
10 | Brc1cccc(Nc2ncnc3cc4c(cc23)OCCO4)c1 | 6.12
11 | Cc1cccc(Nc2ncnc3cc4c(cc23)OCCCO4)c1 | 5.20
12 | FC(F)(F)c1cccc(Nc2ncnc3cc4c(cc23)OCCCO4)c1 | 5.33
13 | Brc1cccc(Nc2ncnc3cc4c(cc23)OCO4)c1 | 5.15
14 | Fc1cc(Br)ccc1Nc1ncnc2cc3c(cc12)OCO3 | < 5.00
15 | Fc1cc(Br)ccc1Nc1ncnc2cc3c(cc12)OCCO3 | 5.20
16 | Brc1cccc(Nc2ncnc3cc4c(cc23)OCCCO4)c1 | 5.09

tested on: A-431; assay: Antiproliferative activity against human A431 cells assessed as cell growth at 10 uM pretreated for 24 hrs measured after 68 hrs of drug removel by MTT assay; format: functional, cell-based; details: not given

Row | Structure (SMILES) | Activity
17 | FC(F)(F)c1cccc(Nc2ncnc3cc4c(cc23)OCCO4)c1 | Active
18 | FC(F)(F)c1cccc(Nc2ncnc3cc4c(cc23)OCO4)c1 | Active
19 | Cc1cccc(Nc2ncnc3cc4c(cc23)OCO4)c1 | Active
20 | Cc1cccc(Nc2ncnc3cc4c(cc23)OCCO4)c1 | Active
21 | Fc1ccc(Nc2ncnc3cc4c(cc23)OCCCO4)cc1Cl | Active
22 | Brc1cccc(Nc2ncnc3cc4c(cc23)OCCO4)c1 | Active
23 | Cc1cccc(Nc2ncnc3cc4c(cc23)OCCCO4)c1 | Active
24 | FC(F)(F)c1cccc(Nc2ncnc3cc4c(cc23)OCCCO4)c1 | Active
25 | Brc1cccc(Nc2ncnc3cc4c(cc23)OCO4)c1 | Active
26 | COc1cc2ncnc(Nc3cccc(Br)c3)c2cc1OC | Active
27 | Fc1cc(Br)ccc1Nc1ncnc2cc3c(cc12)OCCO3 | Active
28 | Brc1cccc(Nc2ncnc3cc4c(cc23)OCCCO4)c1 | Active

tested on: NIH3T3; assay: Cytotoxicity against mouse NIH/3T3 cells after 72 hrs by MTT assay; format: functional, cell-based; details: NIH3T3, 72 h; outline: as §1

Row | Structure (SMILES) | pIC50
29 | FC(F)(F)c1cccc(Nc2ncnc3cc4c(cc23)OCCO4)c1 | 5.15
30 | FC(F)(F)c1cccc(Nc2ncnc3cc4c(cc23)OCO4)c1 | < 5.00
31 | Cc1cccc(Nc2ncnc3cc4c(cc23)OCO4)c1 | < 5.00
32 | Cc1cccc(Nc2ncnc3cc4c(cc23)OCCO4)c1 | 5.24
33 | Fc1ccc(Nc2ncnc3cc4c(cc23)OCCCO4)cc1Cl | < 5.00
34 | Brc1cccc(Nc2ncnc3cc4c(cc23)OCCO4)c1 | < 5.00
35 | Cc1cccc(Nc2ncnc3cc4c(cc23)OCCCO4)c1 | < 5.00
36 | FC(F)(F)c1cccc(Nc2ncnc3cc4c(cc23)OCCCO4)c1 | < 5.00
37 | Brc1cccc(Nc2ncnc3cc4c(cc23)OCO4)c1 | < 5.00
38 | COc1cc2ncnc(Nc3cccc(Br)c3)c2cc1OC | < 5.00
39 | Fc1cc(Br)ccc1Nc1ncnc2cc3c(cc12)OCCO3 | 5.27
40 | Brc1cccc(Nc2ncnc3cc4c(cc23)OCCCO4)c1 | < 5.00
